Data set [1] concerns the target Xanthine dehydrogenase/oxidase (Bos taurus, UniProt P80457). In words: Inhibition of bovine xanthine oxidase assessed as reduction in uric acid formation using xanthine as substrate incubated for 3 mins by microplate assay.
For data set [2], the system named is Mus musculus. In words: Hypouricemic activity in ICR mouse model of xanthine/potassium oxonate-induced acute hyperuricemia assessed as decrease in serum uric acid level at 5 mg/kg, ig relative to control. In kind it is functional, organism-based. Particulars: TDE = time-dependent effect. A digest of the protocol: (§1)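 ICR mice (18–22 g), acclimatized ≥1 week. Acute hyperuricemia induced by potassium oxonate 250 mg/kg s.c. plus hypoxanthine 400 mg/kg i.p., both in saline. Baseline tail blood taken at 1 h, then compound given intragastrically at 5 mg/kg as a suspension in 0.5% CMC-Na; model group received vehicle. […] Mean ± S.D.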

Data set [3] concerns Mus musculus. In words: Hypouricemic activity in ICR mouse model of xanthine/potassium oxonate-induced acute hyperuricemia assessed as decrease in serum uric acid level at 5 mg/kg, ig measured after 4 hrs relative to control. In kind it is functional, organism-based. A digest of the protocol: as §1
In data set [4] the test system is Mus musculus. In words: Hypouricemic activity in ICR mouse model of xanthine/potassium oxonate-induced long term hyperuricemia assessed as decrease in serum uric acid level at 5 mg/kg, ig qd treated subsequently for 7 days relative to control. Particulars: time 7.0 day. The data set is classed as functional, organism-based. In outline:
(§2)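 Long-term model in ICR mice: potassium oxonate 250 mg/kg s.c. plus hypoxanthine 150 mg/kg i.p. at 9:00 AM, once daily for 7 days. Compound dosed intragastrically at 5 mg/kg (0.5% CMC-Na suspension) at 10:00 AM for 7 days. Serum obtained by centrifugation at 4000 r/min for 10 min and stored at −80 °C. Uric acid, creatinine and urea nitrogen measured with diagnostic kits; n = 8.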

Data set [5] is described as follows: Toxicity in ICR mouse model of xanthine/potassium oxonate-induced hyperuricemia assessed as creatinine level at 5 mg/kg, ig qd treated subsequently for 7 days relative to control. The data set is classed as organism-based. Particulars: in vivo, po, 168 h, time 7 day. In outline: as §2
Data set [6] can be described thus: Toxicity in ICR mouse model of xanthine/potassium oxonate-induced hyperuricemia assessed as urea nitrogen level at 5 mg/kg, ig qd treated subsequently for 7 days relative to control. Particulars: in vivo, po, 168 h, time 7 day. In kind it is organism-based. In outline:
as §2

The source made the active and inactive calls. The calls are words filed in the database; no cut-off is given here.

Sequence of Xanthine dehydrogenase/oxidase (P80457 whole entry): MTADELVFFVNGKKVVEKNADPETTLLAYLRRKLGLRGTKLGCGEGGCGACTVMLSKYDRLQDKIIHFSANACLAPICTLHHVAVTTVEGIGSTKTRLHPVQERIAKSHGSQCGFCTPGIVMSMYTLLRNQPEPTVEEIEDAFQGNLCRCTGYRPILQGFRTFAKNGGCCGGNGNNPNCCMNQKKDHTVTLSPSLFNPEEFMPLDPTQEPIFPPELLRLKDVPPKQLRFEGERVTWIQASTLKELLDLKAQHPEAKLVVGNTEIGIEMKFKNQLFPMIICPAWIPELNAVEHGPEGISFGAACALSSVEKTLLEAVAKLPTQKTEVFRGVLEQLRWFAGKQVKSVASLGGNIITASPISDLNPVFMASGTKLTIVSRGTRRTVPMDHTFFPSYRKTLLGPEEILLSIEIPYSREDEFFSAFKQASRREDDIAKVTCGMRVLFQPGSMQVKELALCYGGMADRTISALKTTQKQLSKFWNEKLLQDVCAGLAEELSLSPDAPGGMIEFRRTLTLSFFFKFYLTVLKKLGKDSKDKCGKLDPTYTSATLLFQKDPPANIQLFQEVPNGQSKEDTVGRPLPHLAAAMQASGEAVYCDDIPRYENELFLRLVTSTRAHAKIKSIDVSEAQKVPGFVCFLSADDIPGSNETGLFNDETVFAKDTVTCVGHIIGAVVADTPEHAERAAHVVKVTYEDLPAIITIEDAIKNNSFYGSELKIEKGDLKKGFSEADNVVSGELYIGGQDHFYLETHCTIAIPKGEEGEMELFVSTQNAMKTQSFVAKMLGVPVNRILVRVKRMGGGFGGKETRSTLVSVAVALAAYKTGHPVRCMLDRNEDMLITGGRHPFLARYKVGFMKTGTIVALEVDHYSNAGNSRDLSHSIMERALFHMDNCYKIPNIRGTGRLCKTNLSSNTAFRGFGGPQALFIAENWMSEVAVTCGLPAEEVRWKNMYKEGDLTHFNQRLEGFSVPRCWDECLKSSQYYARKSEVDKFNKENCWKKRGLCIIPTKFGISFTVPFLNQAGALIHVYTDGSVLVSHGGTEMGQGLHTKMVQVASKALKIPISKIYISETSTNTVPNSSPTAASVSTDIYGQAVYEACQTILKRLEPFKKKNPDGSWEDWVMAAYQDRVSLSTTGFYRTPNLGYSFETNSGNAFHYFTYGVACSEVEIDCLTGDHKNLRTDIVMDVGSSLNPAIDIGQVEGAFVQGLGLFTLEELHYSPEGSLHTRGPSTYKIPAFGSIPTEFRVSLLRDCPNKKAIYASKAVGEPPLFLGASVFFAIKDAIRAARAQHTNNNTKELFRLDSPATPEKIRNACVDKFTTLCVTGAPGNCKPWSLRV

On to `CCOc1ccc(-n2cnc(C(=O)O)c2)cc1C#N`, for which, in data set [1], the IC50 is 226 nM. On the same count and under the same terms, next, `COc1cccc(-c2ccc(-n3cnc(C(=O)O)c3)cc2C#N)c1`: 74.4 nM.

For `CCC(CC)Oc1ccc(-n2cnc(C(=O)O)c2)cc1C#N`, in data set [1], the half-maximal inhibitory concentration (IC50) came out at 40.6 nM. Turning to `CC(C)Oc1ccc(-n2cnc(C(=O)O)c2)cc1C#N`, the concentration for half-maximal inhibition (IC50) in data set [1] amounted to 198 nM. The same measure, in the same setting: next, `N#Cc1cc(-n2cnc(C(=O)O)c2)ccc1OC1CCCC1`: 63 nM; `CCC(CC)COc1ccc(-n2cnc(C(=O)O)c2)cc1C#N`: 29.8 nM; `CC1CCN(c2ccc(-n3cnc(C(=O)O)c3)cc2C#N)CC1`: 30.5 nM. As to `CC(C)COc1ccc(-n2cnc(C(=O)O)c2)cc1C#N`, the IC50 in data set [1] worked out at 94.5 nM.

With `CCOc1ccc(-c2c[nH]c(C(=O)O)n2)cc1C#N`, the 50% inhibitory concentration (IC50) in data set [1] worked out at 948 nM. Take `CC(C)(C)c1ccc(-c2ccc(-n3cnc(C(=O)O)c3)cc2C#N)cc1`: the half-inhibitory concentration (IC50) in data set [1] was determined as 7.2 nM. For the same molecule, the Activity result in the data set with Mus musculus [2] is “Tde”; in data set [5], “Toxic”; in data set [6] it was “Toxic”. Moreover, the result in the data set on Mus musculus [3] and with Mus musculus [4] was Active. For the molecule `COc1ccc(-c2ccc(-n3cnc(C(=O)O)c3)cc2C#N)cc1`, the IC50 in data set [1] was 34.5 nM. On to `CC(C)COc1ccc(-c2c[nH]c(C(=O)O)n2)cc1C#N`, for which the concentration for half-maximal inhibition (IC50) in data set [1] is 510 nM.

`CC(C)Oc1ccc(-c2c[nH]c(C(=O)O)n2)cc1C#N`: the IC50 in data set [1] is 750 nM. With `CC(C)COc1ccc(-c2cn(C)c(C(=O)O)n2)cc1C#N`, in data set [1], the IC50 was determined as 2160 nM.

On to `CCC(C)Oc1ccc(-n2cnc(C(=O)O)c2)cc1C#N` (configuration not stated), for which, in data set [1], the IC50 worked out at 73.9 nM. For `N#Cc1cc(-n2cnc(C(=O)O)c2)ccc1OC1CCCCC1`, in data set [1], the IC50 was found to be 47.4 nM.

For `N#Cc1cc(-n2cnc(C(=O)O)c2)ccc1N1CCCCCCC1`, in data set [1], the half-maximal inhibitory concentration (IC50) turned out to be 8 nM. In addition, the Activity entry with Mus musculus [2] was “Tde”; in data set [5], “Toxic”; in data set [6], “Toxic”. Moreover, the outcome in the data set with Mus musculus [3] and in the data set with Mus musculus [4] was Active. Take `N#Cc1cc(-c2c[nH]c(C(=O)O)n2)ccc1OC1CCCC1`: the IC50 in data set [1] worked out at 387 nM. On the same count and under the same terms, next, `N#Cc1cc(-n2cnc(C(=O)O)c2)ccc1N1CCCC1`: 34.1 nM; `CC(C)CN(C)c1ccc(-n2cnc(C(=O)O)c2)cc1C#N`: 27.1 nM. Regarding `CC(C)(C)COc1ccc(-n2cnc(C(=O)O)c2)cc1C#N`, the half-inhibitory concentration (IC50) in data set [1] is 67.9 nM. On the same count and under the same terms, next, `N#Cc1cc(-n2cnc(C(=O)O)c2)ccc1N1CCCCC1`: 55.6 nM.

Source of the values: ChEMBL document CHEMBL4680125, “Synthesis and bioevaluation of 1-phenylimidazole-4-carboxylic acid derivatives as novel xanthine oxidoreductase inhibitors” (Eur J Med Chem, 2020).
